Consider 14 molecules from ChEMBL document CHEMBL1144509, “Identification of some novel AHAS inhibitors via molecular docking and virtual screening approach” (Bioorg Med Chem, 2007).

pKi: −log10 of the molar value. Peptide text beside a SMILES is read from it.

Experiment [1] deals with Brassica rapa subsp. oleifera. The experiment is described as follows: Herbicidal activity against Brassica campestris L assessed as inhibition of rape root growth at 100 ug/ml. The class given is functional. The procedure, abridged: (§1)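 Rape seeds pre-soaked 4 h in distilled water, then set on filter paper in 6-cm dishes wetted with 2 ml test solution, usually 10 seeds per plate, duplicate plates. Germination in the dark for 72 h at 28 (±1) °C. Mean length of 10 roots measured. Percent inhibition calculated against distilled-water controls.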

The test system of experiment [2] is Brassica rapa subsp. oleifera. As to the kind of experiment: Herbicidal activity against Brassica campestris L assessed as inhibition of rape root growth at 10 ug/ml. The class given is functional. In short, it runs like this:
as §1

A short description of experiment [3]: Inhibition of Arabidopsis thaliana AHAS. In short, it runs like this:
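Purified recombinant plant AHAS. Colorimetric assay in 50 mM potassium phosphate pH 7.0 with 50 mM pyruvate, 1 mM thiamine diphosphate, 10 mM MgCl2 and 10 µM FAD, compounds given as emulsions, 30 min at 37 °C. Stopped with 10% H2SO4, then 60 °C for 15 min to convert acetolactate to acetoin. Acetoin developed with 0.5% creatine and 5% α-naphthol for 15 min at 60 °C, read at A525.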

As to `NC(=O)CCC(NC(=O)OCC1c2ccccc2-c2ccccc21)C(=O)O` (stereo unspecified), the inhibition at 100 µg/mL in experiment [1] stood at 13.9%. Further, in experiment [2], the inhibition at 10 µg/mL came to 0%.
For the molecule `O=C(NC(Cc1c[nH]cn1)C(=O)O)OCc1ccccc1` (stereo unspecified), the inhibition at 100 µg/mL in experiment [1] was 0%. In experiment [2], the inhibition at 10 µg/mL amounted to 0%.
`O=C1/C(=C2\Nc3ccc(S(=O)(=O)O)cc3C2=O)Nc2ccc(S(=O)(=O)O)cc21` [INDIGOTINDISULFONATE] gave a pKi in experiment [3] of 4.38. Also, in experiment [1], the inhibition at 100 µg/mL turned out to be 0%. For the same molecule, in experiment [2], the inhibition at 10 µg/mL turned out to be 0%.
For `N[C@@H](Cc1ccc(O)cc1)C(=O)N[C@@H](Cc1ccccc1)C(=O)O` (H-Tyr-Phe-OH), the inhibition at 100 µg/mL in experiment [1] amounted to 0%. For the same molecule, in experiment [2], the inhibition at 10 µg/mL worked out at 0%.
Molecule `O=C(O)C(Cc1c[nH]c2ccccc12)NSc1ccccc1[N+](=O)[O-]` (stereo unspecified) gave a pKi in experiment [3] of 4.04. Moreover, in experiment [1], the inhibition at 100 µg/mL came to 74.8%. The inhibition at 10 µg/mL in experiment [2] turned out to be 60.5%.
Consider `O=C(O)Cc1cccc(CC(=O)O)c1`, for which the inhibition at 100 µg/mL in experiment [1] worked out at 2.6%. In addition, in experiment [2], the inhibition at 10 µg/mL was found to be 0%.
As to `CC(O)C(NC(=O)OCC1c2ccccc2-c2ccccc21)C(=O)O` (stereo unspecified), in experiment [1], the inhibition at 100 µg/mL was found to be 25.7%. Further, in experiment [2], the inhibition at 10 µg/mL came out at 0%.
Regarding `O=C(O)c1ccc(SSc2ccc(C(=O)O)cn2)nc1`, the pKi in experiment [3] is 4.82. The inhibition at 100 µg/mL in experiment [1] came out at 12.1%. Besides, the inhibition at 10 µg/mL in experiment [2] was found to be 6%.
Consider `O=C(O)c1cc(-c2cc(C(=O)O)c3ccccc3n2)nc2ccccc12`, for which the inhibition at 100 µg/mL in experiment [1] came to 1.4%. Also, the inhibition at 10 µg/mL in experiment [2] was 0%.
In the same order, the values of `O=C(O)c1cccc(F)c1C(=O)O` are 0% and 0%.
In the same order, the values of `CC(NC(=O)OCC1c2ccccc2-c2ccccc21)C(=O)O` (stereo unspecified) are 12.9% and 0%.
As to `NC(=O)CCC(NC(=O)OCc1ccccc1)C(=O)O` (stereo unspecified), the inhibition at 100 µg/mL in experiment [1] is 6.3%. In addition, in experiment [2], the inhibition at 10 µg/mL is 0%.
`O=C(O)C(Cc1ccc(O)cc1)NSc1ccccc1[N+](=O)[O-]` (stereo unspecified): in experiment [1], the inhibition at 100 µg/mL stood at 0%. In experiment [2], the inhibition at 10 µg/mL turned out to be 0%.
Turning to `O=C(O)CC(NC(=O)OCc1ccccc1)C(=O)O` (stereo unspecified), the inhibition at 100 µg/mL in experiment [1] is 0%. Besides, the inhibition at 10 µg/mL in experiment [2] worked out at 0%.

Broadly, the inhibition is the change of the read-out against control, counted positive when it falls. The pKi is the Ki on a negative log10 scale, so that one unit is a factor of ten. High values mean a small Ki, low ones a large Ki.
